According to ChEMBL document CHEMBL1136045, “Synthesis, in vitro receptor binding, and in vivo evaluation of fluorescein and carbocyanine peptide-based optical contrast agents” (J Med Chem, 2002):
pIC50: −log10 of the molar value.

molecular target: Somatostatin receptor; assay: In vitro binding affinity of [111In]DTPA-[Y3]-octreotate to somatostatin receptor in the rat pancreatic tumor cell line, […]
In short: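 Competition binding on CA20948 rat pancreatic cell membranes with the tracer [111In]-DTPA-[Y3]-octreotate and increasing concentrations of unlabeled competitor. Incubation 90 min at room temperature, then filtration and buffer washes. Filter-bound radioactivity was gamma-counted, and IC50 came from a four-parameter curve fit. Specific activity of the radiolabeled peptide was >1400 Ci/mmol.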

| SMILES | IC50 [nM] |
| --- | --- |
| C[C@@H](O)[C@H](NC(=O)[C@H]1CSSC[C@H](NC(=O)[C@@H](Cc2ccccc2)NC(=O)CNC(=O)[C@H](CO)NC(=O)CNC(=S)Nc2ccc3c(c2)C(=O)OC32c3ccc(O)cc3Oc3cc(O)ccc32)C(=O)N[C@@H](Cc2ccc(O)cc2)C(=O)N[C@H](Cc2c[nH]c3ccccc23)C(=O)N[C@@H](CCCCN)C(=O)N[C@H]([C@@H](C)O)C(=O)N1)C(=O)O | 285.2 |
| C[C@@H](O)[C@H](NC(=O)[C@H]1CSSC[C@H](NC(=O)[C@H](N)Cc2ccccc2)C(=O)N[C@@H](Cc2ccc(O)cc2)C(=O)N[C@H](Cc2c[nH]c3ccccc23)C(=O)N[C@@H](CCCCN)C(=O)N[C@H]([C@@H](C)O)C(=O)N1)C(=O)O | 0.6 |
| C[C@@H](O)[C@@H](CO)NC(=O)[C@H]1CSSC[C@H](NC(=O)[C@H](N)Cc2ccccc2)C(=O)N[C@@H](Cc2ccc(O)cc2)C(=O)N[C@H](Cc2c[nH]c3ccccc23)C(=O)N[C@@H](CCCCN)C(=O)N[C@H]([C@@H](C)O)C(=O)N1 | 0.4 |
| C[C@@H](O)[C@H](NC(=O)[C@H]1CSSC[C@H](NC(=O)[C@@H](Cc2ccccc2)/N=C(/S)Nc2ccc3c(c2)C(=O)OC32c3ccc(O)cc3Oc3cc(O)ccc32)C(=O)N[C@@H](Cc2ccc(O)cc2)C(=O)N[C@H](Cc2c[nH]c3ccccc23)C(=O)N[C@@H](CCCCN)C(=O)N[C@H]([C@@H](C)O)C(=O)N1)C(=O)O | 9.9 |
| C[C@@H](O)[C@H](NC(=O)[C@H]1CSSC[C@H](NC(=O)[C@@H](Cc2ccccc2)NC(=O)C(CCCC/N=C(\S)Nc2ccc3c(c2)C(=O)OC32c3ccc(O)cc3Oc3cc(O)ccc32)NC(=O)CN(CCN(CCN(CC(=O)O)CC(=O)O)CC(=O)O)CC(=O)O)C(=O)N[C@@H](Cc2ccc(O)cc2)C(=O)N[C@H](Cc2c[nH]c3ccccc23)C(=O)N[C@@H](CCCCN)C(=O)N[C@H]([C@@H](C)O)C(=O)N1)C(=O)O (some centres undefined) | 10.3 |
| C[C@@H](O)[C@H](NC(=O)[C@H]1CSSC[C@H](NC(=O)[C@@H](Cc2ccccc2)NC(=O)C(CCCCNC(=O)CN(CCN(CCN(CC(=O)O)CC(=O)O)CC(=O)O)CC(=O)O)/N=C(\S)Nc2ccc3c(c2)C(=O)OC32c3ccc(O)cc3Oc3cc(O)ccc32)C(=O)N[C@@H](Cc2ccc(O)cc2)C(=O)N[C@H](Cc2c[nH]c3ccccc23)C(=O)N[C@@H](CCCCN)C(=O)N[C@H]([C@@H](C)O)C(=O)N1)C(=O)O (some centres undefined) | 71.3 |
| C[C@@H](O)[C@H](NC(=O)[C@H]1CSSC[C@H](NC(=O)[C@@H](Cc2ccccc2)NC(=O)CC/N=C(\S)Nc2ccc3c(c2)C(=O)OC32c3ccc(O)cc3Oc3cc(O)ccc32)C(=O)N[C@@H](Cc2ccc(O)cc2)C(=O)N[C@H](Cc2c[nH]c3ccccc23)C(=O)N[C@@H](CCCCN)C(=O)N[C@H]([C@@H](C)O)C(=O)N1)C(=O)O | > 1000 |
| C[C@@H](O)[C@H](NC(=O)[C@H]1CSSC[C@H](NC(=O)[C@@H](Cc2ccccc2)NC(=O)CN(CCN(CCN(CC(=O)O)CC(=O)O)CC(=O)O)CC(=O)O)C(=O)N[C@@H](Cc2ccc(O)cc2)C(=O)N[C@H](Cc2c[nH]c3ccccc23)C(=O)N[C@@H](CCCCN)C(=O)N[C@H]([C@@H](C)O)C(=O)N1)C(=O)O | 1.9 |
| C[C@@H](O)[C@H](NC(=O)[C@H]1CSSC[C@H](NC(=O)[C@@H](Cc2ccccc2)NC(=O)C(CCCCN)/N=C(\S)Nc2ccc3c(c2)C(=O)OC32c3ccc(O)cc3Oc3cc(O)ccc32)C(=O)N[C@@H](Cc2ccc(O)cc2)C(=O)N[C@H](Cc2c[nH]c3ccccc23)C(=O)N[C@@H](CCCCN)C(=O)N[C@H]([C@@H](C)O)C(=O)N1)C(=O)O (some centres undefined) | 6.4 |
| C[C@@H](O)[C@H](NC(=O)[C@H]1CSSC[C@H](NC(=O)[C@@H](Cc2ccccc2)NC(=O)C(N)CCCC/N=C(\S)Nc2ccc3c(c2)C(=O)OC32c3ccc(O)cc3Oc3cc(O)ccc32)C(=O)N[C@@H](Cc2ccc(O)cc2)C(=O)N[C@H](Cc2c[nH]c3ccccc23)C(=O)N[C@@H](CCCCN)C(=O)N[C@H]([C@@H](C)O)C(=O)N1)C(=O)O (some centres undefined) | 187.8 |
| C[C@@H](O)[C@H](NC(=O)[C@H]1CSSC[C@H](NC(=O)[C@@H](Cc2ccccc2)NC(=O)C(CCCC/N=C(/S)Nc2ccc3c(c2)C(=O)OC32c3ccc(O)cc3Oc3cc(O)ccc32)NC(=O)CN2CCN(CC(=O)O)CCN(CC(=O)O)CCN(CC(=O)O)CC2)C(=O)N[C@@H](Cc2ccc(O)cc2)C(=O)N[C@H](Cc2c[nH]c3ccccc23)C(=O)N[C@@H](CCCCN)C(=O)N[C@H]([C@@H](C)O)C(=O)N1)C(=O)O (some centres undefined) | 10.3 |

molecular target: Gastrin-releasing peptide receptor (Rattus norvegicus, UniProt P52500); assay: In vitro binding affinity of [111In]DTPA-[Y4]-bombesin to bombesin receptor in the rat pancreatic acinar cell line, AR42J
In short: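 Competition binding on AR42-J rat pancreatic acinar cell membranes (~50 μg/well) with the tracer [111In]-DTPA-[P1,Y4]-bombesin and increasing concentrations of cold competitor. Buffer was 50 mM Tris-HCl pH 7.4, 5 mM MgCl2, 0.2 mg/mL BSA. Incubation 90 min at room temperature, then filtration and washing. Bound radioactivity was gamma-counted, and IC50 came from a four-parameter fit.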

Sequence of Gastrin-releasing peptide receptor (P52500 whole entry): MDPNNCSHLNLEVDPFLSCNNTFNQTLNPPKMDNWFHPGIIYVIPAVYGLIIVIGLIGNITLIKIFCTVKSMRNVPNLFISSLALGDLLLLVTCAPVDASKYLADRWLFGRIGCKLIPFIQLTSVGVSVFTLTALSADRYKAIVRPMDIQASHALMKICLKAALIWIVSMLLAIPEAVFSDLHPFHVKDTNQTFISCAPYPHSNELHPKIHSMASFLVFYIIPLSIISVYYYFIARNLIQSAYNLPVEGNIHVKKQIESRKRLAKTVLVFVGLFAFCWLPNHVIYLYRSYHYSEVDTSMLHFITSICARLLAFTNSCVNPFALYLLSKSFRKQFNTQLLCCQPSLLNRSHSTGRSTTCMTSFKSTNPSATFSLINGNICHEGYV

| SMILES | pIC50 |
| --- | --- |
| CSCC[C@H](NC(=O)[C@H](CC(C)C)NC(=O)[C@H](Cc1c[nH]cn1)NC(=O)CNC(=O)[C@@H](NC(=O)[C@H](C)NC(=O)[C@H](Cc1c[nH]c2ccccc12)NC(=O)[C@H](CCC(N)=O)NC(=O)[C@H](CC(N)=O)NC(=O)CNC(=O)[C@H](Cc1ccc(O)cc1)NC(=O)[C@H](CCCN=C(N)N)NC(=O)[C@H](CCC(N)=O)NC(=O)[C@@H]1CCCN1C(=O)CN(CCN(CCN(CC(=O)O)CC(=O)O)CC(=O)O)CC(=O)O)C(C)C)C(N)=O | 8.33 |
| CSCC[C@H](NC(=O)[C@H](CC(C)C)NC(=O)[C@H](Cc1c[nH]cn1)NC(=O)CNC(=O)[C@@H](NC(=O)[C@H](C)NC(=O)[C@H](Cc1c[nH]c2ccccc12)NC(=O)[C@H](CCC(N)=O)NC(=O)CNC(=O)[C@H](CO)NC(=O)CNC(=O)[C@@H](N)CCCCNC(=S)Nc1ccc2c(c1)C(=O)OC21c2ccc(O)cc2Oc2cc(O)ccc21)C(C)C)C(N)=O | 8.02 |
| CSCC[C@H](NC(=O)[C@H](CC(C)C)NC(=O)[C@H](Cc1c[nH]cn1)NC(=O)CNC(=O)[C@@H](NC(=O)[C@H](C)NC(=O)[C@H](Cc1c[nH]c2ccccc12)NC(=O)[C@H](CCC(N)=O)NC(=O)[C@@H](N)CCCCNC(=O)CN(CCN(CCN(CC(=O)O)CC(=O)O)CC(=O)O)CC(=O)O)C(C)C)C(N)=O | 8.32 |
| CSCC[C@H](NC(=O)[C@H](CC(C)C)NC(=O)[C@H](Cc1c[nH]cn1)NC(=O)CNC(=O)[C@@H](NC(=O)[C@H](C)NC(=O)[C@H](Cc1c[nH]c2ccccc12)NC(=O)[C@H](CCC(N)=O)NC(=O)[C@H](CCCCN)NC(=O)CN(CCN(CCN(CC(=O)O)CC(=O)O)CC(=O)O)CC(=O)O)C(C)C)C(N)=O | 6.39 |
| CSCC[C@H](NC(=O)[C@H](CC(C)C)NC(=O)[C@H](Cc1c[nH]cn1)NC(=O)CNC(=O)[C@@H](NC(=O)[C@H](C)NC(=O)[C@H](Cc1c[nH]c2ccccc12)NC(=O)[C@H](CCC(N)=O)NC(=O)[C@@H](N)CCCCNC(=S)Nc1ccc2c(c1)C(=O)OC21c2ccc(O)cc2Oc2cc(O)ccc21)C(C)C)C(N)=O | 8.24 |
| CSCC[C@H](NC(=O)[C@H](CC(C)C)NC(=O)[C@H](Cc1cnc[nH]1)NC(=O)CNC(=O)[C@@H](NC(=O)[C@H](C)NC(=O)[C@H](Cc1c[nH]c2ccccc12)NC(=O)[C@@H](N)CCC(N)=O)C(C)C)C(N)=O | 7.55 |
| CSCC[C@H](NC(=O)[C@H](CC(C)C)NC(=O)[C@H](Cc1c[nH]cn1)NC(=O)CNC(=O)[C@@H](NC(=O)[C@H](C)NC(=O)[C@H](Cc1c[nH]c2ccccc12)NC(=O)[C@H](CCC(N)=O)NC(=O)[C@H](CCCCNC(=S)Nc1ccc2c(c1)C(=O)OC21c2ccc(O)cc2Oc2cc(O)ccc21)NC(=O)CN(CCN(CCN(CC(=O)O)CC(=O)O)CC(=O)O)CC(=O)O)C(C)C)C(N)=O | 6.56 |
| CSCC[C@H](NC(=O)[C@H](CC(C)C)NC(=O)[C@H](Cc1c[nH]cn1)NC(=O)CNC(=O)[C@@H](NC(=O)[C@H](C)NC(=O)[C@H](Cc1c[nH]c2ccccc12)NC(=O)[C@H](CCC(N)=O)NC(=O)[C@H](CCCCNC(=O)CN1CCN(CC(=O)O)CCN(CC(=O)O)CCN(CC(=O)O)CC1)NC(=S)Nc1ccc2c(c1)C(=O)OC21c2ccc(O)cc2Oc2cc(O)ccc21)C(C)C)C(N)=O | 7.82 |
